Measured values published in ChEMBL document CHEMBL3779767, “Identification of potent and selective MTH1 inhibitors” (Bioorg Med Chem Lett, 2016).
In brackets after ≈: the same amount, converted by molar mass. Activity calls are given as the source filed them. The rule behind the calls is not given here.

Tests used:
HeLa [1] = experiment: Antiproliferative activity against human HeLa cells assessed as change in phenotypic response measured after prolonged treatment; assay type: functional, cell-based
[2] = biological target: RAC-beta serine/threonine-protein kinase (Homo sapiens) (UniProt P31751); experiment: Inhibition of partial length human AKT2 expressed in bacterial system at 1 uM
Procedure, shortened: (§1)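 Single-point screen within a 97-kinase profiling panel, with the test compound at 1 µM.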

[3] = biological target: Tyrosine-protein kinase receptor UFO (Homo sapiens) (UniProt P30530); experiment: Inhibition of partial length human AXL expressed in bacterial system at 1 uM; procedure, shortened: as §1
[4] = biological target: Aurora kinase A (Homo sapiens) (UniProt O14965); experiment: Inhibition of partial length human Aurora A expressed in mammalian system at 1 uM; procedure, shortened: as §1
Chain of Aurora kinase A (Homo sapiens) (O14965 whole entry): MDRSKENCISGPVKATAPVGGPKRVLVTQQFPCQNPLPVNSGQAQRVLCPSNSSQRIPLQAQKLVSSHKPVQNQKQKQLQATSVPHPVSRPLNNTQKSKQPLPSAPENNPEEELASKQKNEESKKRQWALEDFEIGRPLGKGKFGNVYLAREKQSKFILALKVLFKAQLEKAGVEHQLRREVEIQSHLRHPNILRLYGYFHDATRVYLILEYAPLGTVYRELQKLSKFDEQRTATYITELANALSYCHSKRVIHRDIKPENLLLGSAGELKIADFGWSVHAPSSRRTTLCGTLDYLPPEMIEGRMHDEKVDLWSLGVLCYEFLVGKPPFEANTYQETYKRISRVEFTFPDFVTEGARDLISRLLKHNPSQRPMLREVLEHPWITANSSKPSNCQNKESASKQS

[5] = biological target: Serine/threonine-protein kinase 32C (Homo sapiens) (UniProt Q86UX6); experiment: Inhibition of partial length human YANK3 expressed in bacterial system at 1 uM
Procedure, shortened: (§2)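 Single-concentration screen across a panel of 97 kinases, with the test compound at 1 uM.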

[6] = biological target: Serine/threonine-protein kinase PAK 2 (Homo sapiens) (UniProt Q13177); experiment: Inhibition of partial length human PAK2 expressed in bacterial system at 1 uM; procedure, shortened: as §2
A549 = experiment: Antiproliferative activity against human A549 cells assessed as change in phenotypic response up to 50 uM; assay type: functional, cell-based
[7] = biological target: Mitogen-activated protein kinase 8 (Homo sapiens) (UniProt P45983); experiment: Inhibition of partial length human JNK1 expressed in mammalian system at 1 uM; procedure, shortened: as §1
Chain of Mitogen-activated protein kinase 8 (Homo sapiens) (P45983 whole entry): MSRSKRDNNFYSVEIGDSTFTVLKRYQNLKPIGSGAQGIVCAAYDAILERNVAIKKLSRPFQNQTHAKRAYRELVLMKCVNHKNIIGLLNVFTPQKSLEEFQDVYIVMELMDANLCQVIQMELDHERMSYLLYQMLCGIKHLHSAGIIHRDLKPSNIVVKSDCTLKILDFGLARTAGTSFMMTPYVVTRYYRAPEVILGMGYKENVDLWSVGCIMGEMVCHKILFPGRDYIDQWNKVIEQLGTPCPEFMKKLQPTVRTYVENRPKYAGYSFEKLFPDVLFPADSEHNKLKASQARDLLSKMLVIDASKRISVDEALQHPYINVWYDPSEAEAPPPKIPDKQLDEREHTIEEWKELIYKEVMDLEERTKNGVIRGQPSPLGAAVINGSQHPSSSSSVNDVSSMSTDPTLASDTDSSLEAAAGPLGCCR

[8] = biological target: Insulin-like growth factor 1 receptor (Homo sapiens) (UniProt P08069); experiment: Inhibition of partial length human IGF1R expressed in bacterial system at 1 uM; procedure, shortened: as §1
[9] = biological target: Serine/threonine-protein kinase PAK 1 (Homo sapiens) (UniProt Q13153); experiment: Inhibition of partial length human PAK1 expressed in bacterial system at 1 uM; procedure, shortened: as §2
[10] = biological target: MAP kinase-activated protein kinase 2 (Homo sapiens) (UniProt P49137); experiment: Inhibition of partial length human MAPKAPK2 expressed in bacterial system at 1 uM; procedure, shortened: as §1
[11] = tested on: Tyrosine-protein kinase ABL1 (Homo sapiens), P00519 [E255K]; experiment: Inhibition of partial length human ABL1 E255K mutant phosphorylation expressed in mammalian system at 1 uM; procedure, shortened: as §1
[12] = Half life in mouse liver microsomes; assay type: ADME
Procedure, shortened: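 Incubated with human or mouse liver microsomes; the read-out was intrinsic clearance alongside half-life, given in hours.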

[13] = biological target: Proto-oncogene tyrosine-protein kinase Src (Homo sapiens) (UniProt P12931); experiment: Inhibition of partial length human SRC expressed in bacterial system at 1 uM; procedure, shortened: as §2
Chain of Proto-oncogene tyrosine-protein kinase Src (Homo sapiens) (P12931 2-536 limits assumed): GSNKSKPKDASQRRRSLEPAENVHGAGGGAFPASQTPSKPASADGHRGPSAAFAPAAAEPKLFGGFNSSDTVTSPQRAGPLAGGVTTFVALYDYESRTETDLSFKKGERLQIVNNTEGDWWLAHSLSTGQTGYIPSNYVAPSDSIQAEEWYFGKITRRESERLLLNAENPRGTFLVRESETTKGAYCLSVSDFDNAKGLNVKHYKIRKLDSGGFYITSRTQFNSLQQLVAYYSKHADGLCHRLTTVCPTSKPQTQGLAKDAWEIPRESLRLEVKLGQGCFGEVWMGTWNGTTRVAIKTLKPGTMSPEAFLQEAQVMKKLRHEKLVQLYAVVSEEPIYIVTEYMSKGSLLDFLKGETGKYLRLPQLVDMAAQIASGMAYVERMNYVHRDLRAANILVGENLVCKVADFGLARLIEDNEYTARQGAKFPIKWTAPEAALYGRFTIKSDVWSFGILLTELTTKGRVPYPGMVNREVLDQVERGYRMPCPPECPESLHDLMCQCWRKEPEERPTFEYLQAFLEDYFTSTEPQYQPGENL

[14] = biological target: Serine/threonine-protein kinase PLK3 (Homo sapiens) (UniProt Q9H4B4); experiment: Inhibition of partial length human PLK3 expressed in mammalian system at 1 uM; procedure, shortened: as §2
Chain of Serine/threonine-protein kinase PLK3 (Homo sapiens) (Q9H4B4 whole entry, looked up): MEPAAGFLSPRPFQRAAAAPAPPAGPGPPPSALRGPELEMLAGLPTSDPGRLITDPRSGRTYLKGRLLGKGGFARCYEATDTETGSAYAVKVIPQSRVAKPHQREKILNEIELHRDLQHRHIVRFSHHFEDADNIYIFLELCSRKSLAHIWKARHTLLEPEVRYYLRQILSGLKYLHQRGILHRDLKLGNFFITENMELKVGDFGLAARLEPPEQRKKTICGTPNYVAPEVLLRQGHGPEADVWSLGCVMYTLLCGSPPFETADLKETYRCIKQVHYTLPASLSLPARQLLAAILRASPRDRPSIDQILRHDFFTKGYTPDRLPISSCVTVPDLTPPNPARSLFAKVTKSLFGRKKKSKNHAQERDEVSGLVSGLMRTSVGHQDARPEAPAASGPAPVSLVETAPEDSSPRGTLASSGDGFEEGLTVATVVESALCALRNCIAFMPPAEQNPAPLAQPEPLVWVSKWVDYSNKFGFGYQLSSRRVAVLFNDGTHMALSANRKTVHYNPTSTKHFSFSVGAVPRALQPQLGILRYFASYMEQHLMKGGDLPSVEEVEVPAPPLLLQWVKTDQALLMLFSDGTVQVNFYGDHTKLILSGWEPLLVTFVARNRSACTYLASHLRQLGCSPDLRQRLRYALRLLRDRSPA

[15] = Cytotoxicity against human 293T cells assessed as change in phenotypic response up to 50 uM; assay type: cell-based; details: hek-293t
NCI-H460 = experiment: Antiproliferative activity against human NCI-H460 cells assessed as change in phenotypic response up to 50 uM; assay type: functional, cell-based
[16] = biological target: Receptor tyrosine-protein kinase erbB-2 (Homo sapiens) (UniProt P04626); experiment: Inhibition of partial length human ERBB2 expressed in mammalian system at 1 uM
Procedure, shortened: (§3)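 Single-concentration screen at 1 µM test concentration, run as part of a commercial binding/activity profiling panel covering 97 kinases.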

Liver microsome = experiment: Intrinsic clearance in human liver microsomes; assay type: ADME
HCT-116 [17] = experiment: Antiproliferative activity against human HCT116 cells assessed as change in phenotypic response up to 50 uM; assay type: functional, cell-based
[18] = Cytotoxicity against human WI38 cells assessed as change in phenotypic response up to 50 uM; assay type: cell-based; details: wi-38
HeLa [19] = experiment: Antiproliferative activity against human HeLa cells assessed as change in phenotypic response up to 50 uM; assay type: functional, cell-based
[20] = biological target: Bone morphogenetic protein receptor type-2 (Homo sapiens) (UniProt Q13873); experiment: Inhibition of partial length human BMPR2 expressed in mammalian system at 1 uM; procedure, shortened: as §1
[21] = Fraction unbound in human plasma; assay type: ADME, cell-free
BJ [22] = experiment: Cytotoxicity against human BJ cells assessed as change in phenotypic response up to 50 uM; assay type: cell-based
SW480 = experiment: Antiproliferative activity against human SW480 cells assessed as change in phenotypic response measured after prolonged treatment; assay type: functional, cell-based
[23] = biological target: Receptor tyrosine-protein kinase erbB-4 (Homo sapiens) (UniProt Q15303); experiment: Inhibition of partial length human ERBB4 expressed in bacterial system at 1 uM; procedure, shortened: as §1
[24] = biological target: Aurora kinase B (Homo sapiens) (UniProt Q96GD4); experiment: Inhibition of partial length human Aurora B expressed in mammalian system at 1 uM; procedure, shortened: as §1
[25] = Plasma protein binding in human; assay type: ADME, cell-free; details: read-out: PPB (converted)
MDA-MB-231 = experiment: Antiproliferative activity against human MDA-MB-231 cells assessed as change in phenotypic response measured after prolonged treatment; assay type: functional, cell-based
[26] = biological target: TGF-beta receptor type-1 (Homo sapiens) (UniProt P36897); experiment: Inhibition of partial length human TGFBR1 expressed in bacterial system at 1 uM; procedure, shortened: as §2
Chain of TGF-beta receptor type-1 (Homo sapiens) (P36897 whole entry): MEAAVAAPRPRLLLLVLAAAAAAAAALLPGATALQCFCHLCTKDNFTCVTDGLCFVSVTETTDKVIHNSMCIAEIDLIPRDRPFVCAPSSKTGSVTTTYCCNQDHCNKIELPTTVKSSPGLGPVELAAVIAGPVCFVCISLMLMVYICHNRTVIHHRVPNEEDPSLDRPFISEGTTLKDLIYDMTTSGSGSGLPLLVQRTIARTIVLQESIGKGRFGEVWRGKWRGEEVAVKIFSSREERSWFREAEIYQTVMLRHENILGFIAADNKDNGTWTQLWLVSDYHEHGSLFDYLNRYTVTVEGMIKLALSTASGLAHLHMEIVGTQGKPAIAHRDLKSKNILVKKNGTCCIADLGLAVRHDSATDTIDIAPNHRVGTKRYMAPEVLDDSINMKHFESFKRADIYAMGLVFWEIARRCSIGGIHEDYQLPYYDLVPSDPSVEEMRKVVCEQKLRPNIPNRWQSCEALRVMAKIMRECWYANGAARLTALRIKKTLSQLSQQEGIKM

[27] = Solubility of the compound in PBS at pH 7; assay type: physicochemical
Procedure, shortened: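 Aqueous solubility was determined in sodium phosphate buffer at pH 7.0.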

[28] = biological target: SRSF protein kinase 3 (Homo sapiens) (UniProt Q9UPE1); experiment: Inhibition of partial length human SRPK3 expressed in bacterial system at 1 uM; procedure, shortened: as §2
Chain of SRSF protein kinase 3 (Homo sapiens) (Q9UPE1 whole entry): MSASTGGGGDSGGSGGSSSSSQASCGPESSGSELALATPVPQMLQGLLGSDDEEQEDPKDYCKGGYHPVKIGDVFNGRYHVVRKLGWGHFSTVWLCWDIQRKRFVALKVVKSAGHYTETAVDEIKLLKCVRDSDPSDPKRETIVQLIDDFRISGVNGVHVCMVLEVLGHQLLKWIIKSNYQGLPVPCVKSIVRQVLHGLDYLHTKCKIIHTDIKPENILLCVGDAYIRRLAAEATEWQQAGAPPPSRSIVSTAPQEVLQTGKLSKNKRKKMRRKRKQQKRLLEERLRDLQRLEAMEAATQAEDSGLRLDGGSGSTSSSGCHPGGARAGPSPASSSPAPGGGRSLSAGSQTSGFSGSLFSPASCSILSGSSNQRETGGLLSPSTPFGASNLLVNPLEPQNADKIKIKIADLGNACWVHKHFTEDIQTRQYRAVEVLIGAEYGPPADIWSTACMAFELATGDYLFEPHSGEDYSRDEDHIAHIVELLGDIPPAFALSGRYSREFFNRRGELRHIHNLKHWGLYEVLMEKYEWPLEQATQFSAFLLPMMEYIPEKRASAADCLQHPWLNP

[29] = biological target: Testis-specific serine/threonine-protein kinase 1 (Homo sapiens) (UniProt Q9BXA7); experiment: Inhibition of partial length human TSSK1B expressed in bacterial system at 1 uM; procedure, shortened: as §2
[30] = Cytotoxicity against human 293T cells assessed as change in phenotypic response measured after prolonged treatment; assay type: cell-based; details: hek-293t
[31] = biological target: Fibroblast growth factor receptor 2 (Homo sapiens) (UniProt P21802); experiment: Inhibition of partial length human FGFR2 expressed in bacterial system at 1 uM; procedure, shortened: as §1
Chain of Fibroblast growth factor receptor 2 (Homo sapiens) (P21802 22-821 limits assumed): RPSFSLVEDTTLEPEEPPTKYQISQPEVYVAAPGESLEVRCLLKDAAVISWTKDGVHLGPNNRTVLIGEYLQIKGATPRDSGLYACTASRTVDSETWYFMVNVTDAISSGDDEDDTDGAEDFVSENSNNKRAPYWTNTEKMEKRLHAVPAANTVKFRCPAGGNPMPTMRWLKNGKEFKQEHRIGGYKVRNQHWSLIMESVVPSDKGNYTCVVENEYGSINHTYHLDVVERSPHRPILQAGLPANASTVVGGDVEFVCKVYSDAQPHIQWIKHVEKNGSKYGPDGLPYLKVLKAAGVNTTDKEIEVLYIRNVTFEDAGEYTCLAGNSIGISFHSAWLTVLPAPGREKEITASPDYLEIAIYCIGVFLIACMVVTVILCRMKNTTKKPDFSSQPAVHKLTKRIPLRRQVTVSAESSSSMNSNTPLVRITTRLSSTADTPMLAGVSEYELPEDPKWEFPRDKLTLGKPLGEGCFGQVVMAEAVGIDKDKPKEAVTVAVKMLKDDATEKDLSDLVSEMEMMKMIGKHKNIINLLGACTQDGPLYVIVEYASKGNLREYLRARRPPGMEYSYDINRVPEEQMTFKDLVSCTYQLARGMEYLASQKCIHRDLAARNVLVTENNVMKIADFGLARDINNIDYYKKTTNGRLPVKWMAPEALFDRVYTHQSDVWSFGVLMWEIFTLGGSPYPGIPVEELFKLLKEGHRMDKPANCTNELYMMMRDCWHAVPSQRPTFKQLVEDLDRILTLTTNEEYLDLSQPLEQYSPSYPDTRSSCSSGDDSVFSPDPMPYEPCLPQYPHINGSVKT

BJ [32] = experiment: Cytotoxicity against human BJ cells assessed as change in phenotypic response measured after prolonged treatment; assay type: cell-based
[33] = biological target: Atypical kinase COQ8A, mitochondrial (Homo sapiens) (UniProt Q8NI60); experiment: Inhibition of partial length human ADCK3 expressed in bacterial system at 1 uM; procedure, shortened: as §1
[34] = biological target: Serine/threonine-protein kinase pim-3 (Homo sapiens) (UniProt Q86V86); experiment: Inhibition of partial length human PIM3 expressed in bacterial system at 1 uM; procedure, shortened: as §2
HCT-116 [35] = experiment: Antiproliferative activity against human HCT116 cells assessed as change in phenotypic response measured after prolonged treatment; assay type: functional, cell-based
[36] = biological target: Mitogen-activated protein kinase 10 (Homo sapiens) (UniProt P53779); experiment: Inhibition of partial length human JNK3 expressed in mammalian system at 1 uM; procedure, shortened: as §1
[37] = biological target: Tyrosine-protein kinase JAK2 (Homo sapiens) (UniProt O60674); experiment: Inhibition of partial length human JAK2 JH1 catalytic domain expressed in mammalian system at 1 uM; procedure, shortened: as §1
Chain of Tyrosine-protein kinase JAK2 (Homo sapiens) (O60674 whole entry, the tested form may be a part): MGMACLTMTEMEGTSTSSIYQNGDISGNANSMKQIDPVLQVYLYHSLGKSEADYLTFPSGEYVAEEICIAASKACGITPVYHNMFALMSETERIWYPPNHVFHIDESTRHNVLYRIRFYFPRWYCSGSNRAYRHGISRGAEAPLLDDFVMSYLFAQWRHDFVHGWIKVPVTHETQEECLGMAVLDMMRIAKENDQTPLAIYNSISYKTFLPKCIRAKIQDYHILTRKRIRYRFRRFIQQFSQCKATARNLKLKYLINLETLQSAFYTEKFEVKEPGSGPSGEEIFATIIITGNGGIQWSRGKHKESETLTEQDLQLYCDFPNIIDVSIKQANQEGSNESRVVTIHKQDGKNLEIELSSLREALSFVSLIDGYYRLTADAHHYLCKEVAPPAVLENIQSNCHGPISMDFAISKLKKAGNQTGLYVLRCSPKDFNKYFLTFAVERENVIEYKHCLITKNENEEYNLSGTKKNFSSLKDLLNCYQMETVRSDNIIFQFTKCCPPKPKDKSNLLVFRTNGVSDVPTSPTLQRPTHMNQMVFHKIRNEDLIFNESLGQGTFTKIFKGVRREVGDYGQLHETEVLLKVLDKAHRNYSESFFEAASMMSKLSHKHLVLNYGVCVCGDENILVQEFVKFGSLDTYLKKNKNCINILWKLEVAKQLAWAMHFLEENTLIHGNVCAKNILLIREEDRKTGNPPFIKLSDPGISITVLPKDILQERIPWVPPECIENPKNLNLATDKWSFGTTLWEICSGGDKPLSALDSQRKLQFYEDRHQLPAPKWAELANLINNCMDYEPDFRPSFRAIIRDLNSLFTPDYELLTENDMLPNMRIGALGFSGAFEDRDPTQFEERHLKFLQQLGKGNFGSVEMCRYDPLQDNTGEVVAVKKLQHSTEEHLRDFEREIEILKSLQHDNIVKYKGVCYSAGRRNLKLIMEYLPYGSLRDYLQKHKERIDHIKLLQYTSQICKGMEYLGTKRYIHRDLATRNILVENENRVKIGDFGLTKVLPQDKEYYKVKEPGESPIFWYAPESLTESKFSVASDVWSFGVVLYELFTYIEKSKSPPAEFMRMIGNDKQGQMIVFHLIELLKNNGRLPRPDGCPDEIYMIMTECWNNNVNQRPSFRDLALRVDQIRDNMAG

NCI-H358 = experiment: Antiproliferative activity against human NCI-H358 cells assessed as change in phenotypic response measured after prolonged treatment; assay type: functional, cell-based
[38] = tested on: Epidermal growth factor receptor (Homo sapiens), P04626+P00533+Q15303+P21860 [L858R]; experiment: Inhibition of partial length human EGFR L858R mutant expressed in bacterial system at 1 uM; procedure, shortened: as §3

## Cc1cnc(N)nc1OCC(C)(C)CO
HeLa [1]
  Activity: inactive
[2]
  inhibition: inactive
[3]
  inhibition: inactive
[4]
  inhibition: inactive
[5]
  inhibition: inactive
[6]
  inhibition: inactive
A549
  Activity: inactive
[7]
  inhibition: inactive
[8]
  inhibition: inactive
[9]
  inhibition: inactive
[10]
  inhibition: inactive
[11]
  inhibition: inactive
[12]
  half-life: 1.5 h
[13]
  inhibition: inactive
[14]
  inhibition: inactive
[15]
  Activity: Non-toxic
NCI-H460
  Activity: inactive
[16]
  inhibition: inactive
Liver microsome
  CLH: 7.5 µL/min/mg
HCT-116 [17]
  Activity: inactive
[18]
  Activity: Non-toxic
HeLa [19]
  Activity: inactive
[20]
  inhibition: inactive
[21]
  fraction unbound: 0.46
BJ [22]
  Activity: Non-toxic
SW480
  Activity: inactive
[23]
  inhibition: inactive
[24]
  inhibition: inactive
[25]
  fraction unbound: 0.46
MDA-MB-231
  Activity: inactive
[26]
  inhibition: inactive
[27]
  solubility: 75.6 µM (≈ 16 µg/mL)
[28]
  inhibition: inactive
[29]
  inhibition: inactive
[30]
  Activity: Non-toxic
[31]
  inhibition: inactive
BJ [32]
  Activity: Non-toxic
[33]
  inhibition: inactive
[34]
  inhibition: inactive
HCT-116 [35]
  Activity: inactive
[36]
  inhibition: inactive
[37]
  inhibition: inactive
NCI-H358
  Activity: inactive
[38]
  inhibition: inactive
